One block for each molecule: values may come before it.
What was measured:
class I HDACs = details: cited from earlier work
BT549 = test: Colony formation assay; assay type: cell-based; details: BT549 breast cancer cells
Summary of the method: (§1)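 Cells were grown with test compound, and the medium with freshly added compound was replaced every five days until colonies reached suitable size. Colonies were then stained. Four biological replicates.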

HDACs = test: HDAC-Glo I/II Assays; assay type: biochemical; details: Table S1
HDAC3 = HDAC3 (Homo sapiens, UniProt O15379); test: Western blot analysis of HDAC3 degradation in breast cancer cells; assay type: cell-based
Summary of the method: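 MDA-MB-468 cells were treated with test compound for 14 h, and HDAC3 was assessed by western blot with band intensity normalized to α-tubulin. For the mechanism arm, cells were pretreated for 1 h with 1 μM MG132 or 10 μM VHL032 before 125 nM compound. A time course used 125 nM. For washout, cells got 125 nM for 14 h, then drug-free medium for additional time.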

HDAC6 = biological target: T1, HDAC6 (Homo sapiens, UniProt Q9UBN7); test: Western blot analysis of HDAC6 protein level in MDA-MB-468 cells; assay type: cell-based; details: 14 h treatment
T1 sequence (Q9UBN7 1-1215): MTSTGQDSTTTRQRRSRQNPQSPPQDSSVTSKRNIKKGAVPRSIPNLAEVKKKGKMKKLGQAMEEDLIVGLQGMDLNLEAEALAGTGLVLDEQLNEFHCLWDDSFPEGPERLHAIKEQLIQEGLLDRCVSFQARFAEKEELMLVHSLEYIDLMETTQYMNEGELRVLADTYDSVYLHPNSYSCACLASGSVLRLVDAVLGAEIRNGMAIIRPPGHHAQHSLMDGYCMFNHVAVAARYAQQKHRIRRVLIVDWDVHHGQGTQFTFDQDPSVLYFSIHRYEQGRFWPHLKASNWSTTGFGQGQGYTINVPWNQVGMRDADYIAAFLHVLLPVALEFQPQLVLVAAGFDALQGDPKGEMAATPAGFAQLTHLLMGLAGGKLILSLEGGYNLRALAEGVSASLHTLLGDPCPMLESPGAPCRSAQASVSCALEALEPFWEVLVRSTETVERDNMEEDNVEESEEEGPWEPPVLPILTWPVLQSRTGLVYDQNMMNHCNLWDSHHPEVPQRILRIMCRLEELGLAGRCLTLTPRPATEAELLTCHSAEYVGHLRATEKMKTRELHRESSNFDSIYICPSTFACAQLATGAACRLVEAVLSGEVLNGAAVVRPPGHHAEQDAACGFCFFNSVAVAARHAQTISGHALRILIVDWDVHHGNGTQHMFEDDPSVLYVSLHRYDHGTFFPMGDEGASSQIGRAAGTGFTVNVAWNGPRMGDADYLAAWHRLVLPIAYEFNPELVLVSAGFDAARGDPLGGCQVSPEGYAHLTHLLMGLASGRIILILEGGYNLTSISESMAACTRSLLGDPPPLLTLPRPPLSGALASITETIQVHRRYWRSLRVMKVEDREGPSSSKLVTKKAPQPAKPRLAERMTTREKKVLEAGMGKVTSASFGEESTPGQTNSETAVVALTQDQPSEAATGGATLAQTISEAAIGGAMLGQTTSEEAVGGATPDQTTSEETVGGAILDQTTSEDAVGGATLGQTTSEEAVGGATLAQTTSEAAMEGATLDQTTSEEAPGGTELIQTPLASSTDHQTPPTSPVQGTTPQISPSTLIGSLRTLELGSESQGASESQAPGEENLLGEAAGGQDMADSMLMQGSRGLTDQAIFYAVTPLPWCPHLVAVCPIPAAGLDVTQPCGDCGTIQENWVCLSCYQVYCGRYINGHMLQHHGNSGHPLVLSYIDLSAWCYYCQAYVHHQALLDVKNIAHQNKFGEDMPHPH
Summary of the method: (§2)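 MDA-MB-468 cells were treated with test compound for 14 h, then the HDAC isoform protein level was assessed by western blot.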

HDAC1 = HDAC1 (Homo sapiens, UniProt Q13547); test: Western blot analysis of HDAC1 protein level in breast cancer cells; assay type: cell-based; details: MDA-MB-468 cells, 14 h treatment
Summary of the method: as §2

Cytotoxicity = assay type: cell-based; details: Fig. S3
[1] = test system: histone acetylation at H3K27 and H4K5; test: Western blot analysis of histone acetylation; assay type: cell-based
HDAC2 = HDAC2 (Homo sapiens, UniProt Q92769); test: Western blot analysis of HDAC2 protein level in breast cancer cells; assay type: cell-based; details: MDA-MB-468 cells, 14 h treatment
Summary of the method: as §2

HCC1143 = test: Colony formation assay; assay type: cell-based; details: HCC1143 breast cancer cells
Summary of the method: as §1

T47D = test: Colony formation assay; assay type: cell-based; details: T47D breast cancer cells
Summary of the method: as §1

MDA-MB-468 cells = test: Colony formation assay; assay type: cell-based; details: difference was moderate
Summary of the method: as §1

Chain of HDAC3 (O15379 whole entry): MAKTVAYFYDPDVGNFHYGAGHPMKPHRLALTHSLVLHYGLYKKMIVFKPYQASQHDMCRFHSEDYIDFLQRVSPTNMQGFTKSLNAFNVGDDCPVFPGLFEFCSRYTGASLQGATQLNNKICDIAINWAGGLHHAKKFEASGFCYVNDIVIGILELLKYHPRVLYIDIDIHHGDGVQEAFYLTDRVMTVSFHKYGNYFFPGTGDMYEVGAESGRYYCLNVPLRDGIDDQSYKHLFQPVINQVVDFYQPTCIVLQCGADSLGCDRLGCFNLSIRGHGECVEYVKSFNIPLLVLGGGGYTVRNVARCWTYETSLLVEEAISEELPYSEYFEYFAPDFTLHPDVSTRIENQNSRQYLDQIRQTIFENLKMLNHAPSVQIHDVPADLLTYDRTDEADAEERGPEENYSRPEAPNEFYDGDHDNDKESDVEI
Chain of HDAC3 (Q9Y618 whole entry partner): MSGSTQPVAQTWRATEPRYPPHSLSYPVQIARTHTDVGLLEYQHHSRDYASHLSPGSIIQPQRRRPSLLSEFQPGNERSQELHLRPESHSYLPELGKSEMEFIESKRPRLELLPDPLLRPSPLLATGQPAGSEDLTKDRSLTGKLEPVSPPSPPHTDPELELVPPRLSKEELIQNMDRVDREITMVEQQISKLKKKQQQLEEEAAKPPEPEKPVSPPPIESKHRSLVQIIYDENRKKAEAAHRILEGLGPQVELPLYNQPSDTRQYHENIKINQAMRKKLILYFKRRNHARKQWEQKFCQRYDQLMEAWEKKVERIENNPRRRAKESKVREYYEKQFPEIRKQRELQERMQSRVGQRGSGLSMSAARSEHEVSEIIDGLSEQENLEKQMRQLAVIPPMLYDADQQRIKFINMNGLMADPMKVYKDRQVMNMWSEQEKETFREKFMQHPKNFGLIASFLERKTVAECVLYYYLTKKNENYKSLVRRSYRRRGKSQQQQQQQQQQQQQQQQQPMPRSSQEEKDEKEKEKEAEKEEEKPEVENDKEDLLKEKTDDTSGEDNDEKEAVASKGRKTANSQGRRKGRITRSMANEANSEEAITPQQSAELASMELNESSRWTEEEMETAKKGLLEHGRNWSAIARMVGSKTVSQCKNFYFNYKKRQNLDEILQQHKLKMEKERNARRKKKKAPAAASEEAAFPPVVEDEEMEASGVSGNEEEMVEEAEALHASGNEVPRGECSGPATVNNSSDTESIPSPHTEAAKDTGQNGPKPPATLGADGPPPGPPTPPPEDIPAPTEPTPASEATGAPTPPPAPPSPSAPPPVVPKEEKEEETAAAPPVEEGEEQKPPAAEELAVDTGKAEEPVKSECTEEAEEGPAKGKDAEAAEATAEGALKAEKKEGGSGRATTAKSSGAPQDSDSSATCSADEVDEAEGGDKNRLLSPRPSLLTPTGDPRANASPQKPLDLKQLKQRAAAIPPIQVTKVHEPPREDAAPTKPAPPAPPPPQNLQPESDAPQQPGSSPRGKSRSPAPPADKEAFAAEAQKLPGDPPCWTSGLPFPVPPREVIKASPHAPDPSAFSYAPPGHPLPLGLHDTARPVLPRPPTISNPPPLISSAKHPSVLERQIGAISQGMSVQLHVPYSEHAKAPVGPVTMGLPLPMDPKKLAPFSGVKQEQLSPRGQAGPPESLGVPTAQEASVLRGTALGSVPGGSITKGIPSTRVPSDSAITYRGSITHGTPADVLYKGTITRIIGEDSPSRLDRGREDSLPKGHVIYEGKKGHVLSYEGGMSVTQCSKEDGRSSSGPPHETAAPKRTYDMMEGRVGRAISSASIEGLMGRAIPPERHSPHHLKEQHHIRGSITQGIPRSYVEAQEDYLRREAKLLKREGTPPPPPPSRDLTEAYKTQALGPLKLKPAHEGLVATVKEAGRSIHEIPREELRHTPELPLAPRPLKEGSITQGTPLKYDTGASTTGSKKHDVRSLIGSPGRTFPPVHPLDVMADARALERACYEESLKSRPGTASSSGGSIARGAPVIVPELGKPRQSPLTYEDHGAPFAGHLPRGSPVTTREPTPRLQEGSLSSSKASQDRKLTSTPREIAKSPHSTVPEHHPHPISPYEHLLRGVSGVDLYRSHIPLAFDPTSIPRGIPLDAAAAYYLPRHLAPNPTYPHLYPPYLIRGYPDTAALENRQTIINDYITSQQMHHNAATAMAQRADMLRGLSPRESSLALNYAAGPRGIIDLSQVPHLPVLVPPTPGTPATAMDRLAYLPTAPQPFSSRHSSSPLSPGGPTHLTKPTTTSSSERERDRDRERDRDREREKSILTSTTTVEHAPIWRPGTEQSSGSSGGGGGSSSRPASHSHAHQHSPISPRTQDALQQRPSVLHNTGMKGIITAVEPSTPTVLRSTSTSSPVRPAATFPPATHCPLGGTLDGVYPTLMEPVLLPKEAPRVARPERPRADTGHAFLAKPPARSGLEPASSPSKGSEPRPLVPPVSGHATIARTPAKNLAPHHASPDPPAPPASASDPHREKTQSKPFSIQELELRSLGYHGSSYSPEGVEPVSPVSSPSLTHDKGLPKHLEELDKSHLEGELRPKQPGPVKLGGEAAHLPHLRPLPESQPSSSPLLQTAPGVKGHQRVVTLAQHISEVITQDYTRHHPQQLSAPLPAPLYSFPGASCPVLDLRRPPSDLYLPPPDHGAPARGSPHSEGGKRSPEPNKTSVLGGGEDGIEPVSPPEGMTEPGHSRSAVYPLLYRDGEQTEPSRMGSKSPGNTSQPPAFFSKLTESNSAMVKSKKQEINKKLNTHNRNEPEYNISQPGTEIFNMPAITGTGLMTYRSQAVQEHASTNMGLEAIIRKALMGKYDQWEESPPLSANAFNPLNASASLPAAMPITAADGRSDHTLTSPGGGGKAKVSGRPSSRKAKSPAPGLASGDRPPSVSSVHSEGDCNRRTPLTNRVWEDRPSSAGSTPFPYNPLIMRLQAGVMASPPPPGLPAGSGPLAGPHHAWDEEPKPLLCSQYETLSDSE
Chain of HDAC2 (Q92769 whole entry): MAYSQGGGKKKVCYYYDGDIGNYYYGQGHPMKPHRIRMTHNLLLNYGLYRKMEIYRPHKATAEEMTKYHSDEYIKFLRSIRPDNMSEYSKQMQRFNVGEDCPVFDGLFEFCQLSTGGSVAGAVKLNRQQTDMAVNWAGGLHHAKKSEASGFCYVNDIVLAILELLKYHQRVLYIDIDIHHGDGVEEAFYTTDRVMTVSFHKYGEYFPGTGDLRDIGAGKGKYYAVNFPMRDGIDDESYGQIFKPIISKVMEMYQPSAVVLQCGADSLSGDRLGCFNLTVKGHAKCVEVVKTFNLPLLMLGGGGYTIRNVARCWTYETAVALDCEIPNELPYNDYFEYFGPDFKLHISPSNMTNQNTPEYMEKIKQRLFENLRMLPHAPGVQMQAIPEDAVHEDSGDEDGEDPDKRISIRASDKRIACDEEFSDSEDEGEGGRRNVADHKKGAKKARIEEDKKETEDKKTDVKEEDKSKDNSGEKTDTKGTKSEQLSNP
Chain of HDAC1 (Q13547 whole entry): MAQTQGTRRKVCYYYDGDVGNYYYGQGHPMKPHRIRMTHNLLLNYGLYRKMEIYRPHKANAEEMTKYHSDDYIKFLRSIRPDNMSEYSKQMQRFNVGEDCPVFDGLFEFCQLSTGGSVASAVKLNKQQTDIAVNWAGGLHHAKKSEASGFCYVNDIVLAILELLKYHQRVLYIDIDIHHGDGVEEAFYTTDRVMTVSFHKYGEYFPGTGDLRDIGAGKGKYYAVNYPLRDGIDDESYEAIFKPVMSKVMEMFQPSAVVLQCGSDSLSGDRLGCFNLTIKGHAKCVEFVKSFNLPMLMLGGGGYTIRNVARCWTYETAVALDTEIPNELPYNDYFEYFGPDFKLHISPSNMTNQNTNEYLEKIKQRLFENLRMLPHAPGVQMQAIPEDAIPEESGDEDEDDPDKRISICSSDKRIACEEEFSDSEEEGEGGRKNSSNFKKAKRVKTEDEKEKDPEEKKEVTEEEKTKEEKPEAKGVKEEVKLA

Compound: CCCCNNC(=O)c1ccc(-c2ccccc2)cc1 [SR-3558]
HDAC isozyme binding preference (class I HDACs; benzoylhydrazide ZBG): preferentially binds to HDAC3
inhibition of class I HDACs (class I HDACs): potent and selective inhibitor

binding of HDAC3 compared with other HDACs (HDACs): more strongly
time for HDAC3 to rebound to the steady level after washout (HDAC3; MDA-MB-468, 125 nM for 14 h then drug-free medium): more than 12 h
HDAC3 degraded (HDAC3; MDA-MB-468, 125 nM, 8 h treatment): 70%
start of HDAC3 degradation (HDAC3; MDA-MB-468, 125 nM, time course): ≤ 2 h
HDAC3 degradation after pre-incubation with proteasome inhibitor MG132 (HDAC3; MDA-MB-468, XZ9002 125 nM, MG132 1 μM for 1 h): blocked
HDAC3 degradation after pre-incubation with VHL ligand VH032 (HDAC3; MDA-MB-468, XZ9002 125 nM, VH032 10 μM for 1 h): blocked
change in protein level of HDAC6 (HDAC6): no significant changes
change in protein level of HDAC1 (HDAC1): no significant changes
change in protein level of HDAC2 (HDAC2): no significant changes
Compound: CCCNNC(=O)c1ccc(-c2ccc(NC(=O)CCCCCCC(=O)N[C@H](C(=O)N3C[C@H](O)C[C@H]3C(=O)N[C@@H](C)c3ccc(-c4scnc4C)cc3)C(C)(C)C)cc2)cc1 [XZ9002]
suppression of clonogenic growth compared to XZ9002-NC (BT549): markedly more potent
potency to induce cytotoxicity compared to 15 (Cytotoxicity): less potent
histone acetylation ([1]; Fig. 2A and Fig. S2, moderate effects compared to 15 and CRBN-based PROTACs): dose-dependently increased
potency to induce histone hyperacetylation compared to 15 ([1]; Fig. S2): less potent
suppression of clonogenic growth compared to XZ9002-NC (HCC1143): markedly more potent
suppression of clonogenic growth compared to XZ9002-NC (T47D): markedly more potent
inhibition of clonogenic growth compared to XZ9002-NC (MDA-MB-468 cells): more effective

HDAC3 degradation (HDAC3; MDA-MB-468 cells, Fig. 2B): did not induce HDAC3 degradation
Compound: CCCNNC(=O)c1ccc(-c2ccc(NC(=O)CCCCCCC(=O)N[C@H](C(=O)N3C[C@@H](O)C[C@@H]3C(=O)N[C@@H](C)c3ccc(-c4scnc4C)cc3)C(C)(C)C)cc2)cc1 [XZ9002-NC]

— article PMC7654701 (Chemical communications (Cambridge, England), 2020)
